Source: ChEMBL document CHEMBL1144443, “Novel 3D pharmacophore of alpha-MSH/gamma-MSH hybrids leads to selective human MC1R and MC3R analogues” (J Med Chem, 2005)
Where a SMILES comes first, the peptide text is derived from it. [ ]: non-standard residue; d: D form. d2Nal = N[C@H](Cc1ccc2ccccc2c1)C(=O)O; Nle = CCCC[C@H](N)C(=O)O

How the values were obtained:
[1] = molecular target: T1, Melanocyte-stimulating hormone receptor (Homo sapiens, UniProt Q01726); test: Maximal effect on human melanocortin 1 receptor expressing HEK 293 cells; format: functional, cell-based; conditions: HEK293
How it was run: (§1)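 HEK293 cells transfected with human MCRs, grown in MEM with 10% FBS, seeded 48 h before at 100 000 cells/well. Stopped with ice-cold Tris/EDTA, boiled 15 min, centrifuged; cAMP in supernatant measured by competitive binding kit. EC50 and maximal response by nonlinear least-squares fit.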
Target sequence in this assay (Q01726 whole entry, looked up): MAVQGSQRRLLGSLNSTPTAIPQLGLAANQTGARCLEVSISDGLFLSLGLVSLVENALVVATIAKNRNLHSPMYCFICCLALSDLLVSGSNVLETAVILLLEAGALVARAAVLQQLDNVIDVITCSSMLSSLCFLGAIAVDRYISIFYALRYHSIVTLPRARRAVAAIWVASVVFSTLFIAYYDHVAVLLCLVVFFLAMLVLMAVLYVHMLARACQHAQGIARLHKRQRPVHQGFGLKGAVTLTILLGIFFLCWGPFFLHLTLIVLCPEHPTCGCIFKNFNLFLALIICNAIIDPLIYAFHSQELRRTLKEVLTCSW

Melanocortin receptor 4 [2] = molecular target: T2, Melanocortin receptor 4 (Homo sapiens, UniProt P32245); conditions: HEK293
Melanocortin receptor 5 [3] = molecular target: T3, Melanocortin receptor 5 (Homo sapiens, UniProt P33032); test: Maximal effect on human melanocortin 5 receptor expressing HEK 293 cells; format: functional, cell-based; conditions: HEK293; how it was run: as §1
Melanocortin receptor 3 [4] = molecular target: T4, Melanocortin receptor 3 (Homo sapiens, UniProt P41968); test: Maximal effect on human melanocortin 3 receptor expressing HEK 293 cells; format: functional, cell-based; conditions: HEK293; how it was run: as §1
Melanocortin receptor 4 [5] = molecular target: T2, Melanocortin receptor 4; format: cell-based, HEK293
Melanocortin receptor 4 [6] = molecular target: T2, Melanocortin receptor 4; test: Effective concentration for intracellular cAMP accumulation in human melanocortin 4 receptor expressing HEK 293 cells; (N = 4); format: functional, cell-based, HEK293
Melanocortin receptor 5 [7] = molecular target: T3, Melanocortin receptor 5; format: cell-based, HEK293
[8] = molecular target: T1, Melanocyte-stimulating hormone receptor; format: cell-based, HEK293
Target sequence in this assay (Q01726 whole entry): as the sequence (Q01726 whole entry, looked up) above

Melanocortin receptor 5 [9] = molecular target: T3, Melanocortin receptor 5; test: Effective concentration for intracellular cAMP accumulation in human melanocortin 5 receptor expressing HEK 293 cells; (N = 4); format: functional, cell-based, HEK293; how it was run: as §1
Melanocortin receptor 3 [10] = molecular target: T4, Melanocortin receptor 3; format: cell-based, HEK293
[11] = molecular target: T1, Melanocyte-stimulating hormone receptor; test: Effective concentration for intracellular cAMP accumulation in human melanocortin 1 receptor expressing HEK 293 cells; (N = 4); format: functional, cell-based, HEK293; how it was run: as §1
Target sequence in this assay (Q01726 whole entry): as the sequence (Q01726 whole entry, looked up) above

Melanocortin receptor 5 [12] = molecular target: T3, Melanocortin receptor 5; test: Effective concentration for intracellular cAMP accumulation in human melanocortin 5 receptor expressing HEK 293 cells; (N = 4), No activity; format: functional, cell-based; conditions: hek293
How it was run: as §1, with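 “cells/well. Preincubated 1 min at 37 °C in EBSS with IBMX, then exposed 3 min at 37 °C to peptide (10^-10 to 10^-5 M).” for “cells/well.”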

Melanocortin receptor 3 [13] = molecular target: T4, Melanocortin receptor 3; test: Effective concentration for intracellular cAMP accumulation in human melanocortin 3 receptor expressing HEK 293 cells; (N = 4); format: functional, cell-based, HEK293; how it was run: as §1

T2 sequence (P32245 whole entry): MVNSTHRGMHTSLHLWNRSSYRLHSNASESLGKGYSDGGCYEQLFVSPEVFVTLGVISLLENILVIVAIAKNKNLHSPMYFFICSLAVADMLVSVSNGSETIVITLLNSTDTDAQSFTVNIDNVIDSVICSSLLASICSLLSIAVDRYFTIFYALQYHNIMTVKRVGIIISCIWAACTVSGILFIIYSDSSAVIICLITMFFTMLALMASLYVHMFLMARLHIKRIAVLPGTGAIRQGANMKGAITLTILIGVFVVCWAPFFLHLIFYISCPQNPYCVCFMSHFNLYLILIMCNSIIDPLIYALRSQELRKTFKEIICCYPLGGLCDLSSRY
T3 sequence (P33032 whole entry): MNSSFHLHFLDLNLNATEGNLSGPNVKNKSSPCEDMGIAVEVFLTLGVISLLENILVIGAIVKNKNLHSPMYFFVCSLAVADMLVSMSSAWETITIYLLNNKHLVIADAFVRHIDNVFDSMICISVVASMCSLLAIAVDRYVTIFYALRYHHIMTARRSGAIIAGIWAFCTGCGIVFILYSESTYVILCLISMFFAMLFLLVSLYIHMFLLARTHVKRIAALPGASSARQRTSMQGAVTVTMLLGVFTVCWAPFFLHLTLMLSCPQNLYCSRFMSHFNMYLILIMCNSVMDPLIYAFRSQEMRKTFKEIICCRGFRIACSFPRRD
T4 sequence (P41968 whole entry): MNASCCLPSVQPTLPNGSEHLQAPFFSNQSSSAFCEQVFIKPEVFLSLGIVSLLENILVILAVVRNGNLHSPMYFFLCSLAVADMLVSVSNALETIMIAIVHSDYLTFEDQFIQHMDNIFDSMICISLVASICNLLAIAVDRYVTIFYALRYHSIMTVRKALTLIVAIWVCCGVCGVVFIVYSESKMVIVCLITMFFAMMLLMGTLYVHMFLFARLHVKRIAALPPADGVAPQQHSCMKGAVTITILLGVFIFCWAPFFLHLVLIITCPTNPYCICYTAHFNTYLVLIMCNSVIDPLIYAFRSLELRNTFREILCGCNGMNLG

Row | IC50 (Melanocortin receptor 4 [5]) | EC50 (Melanocortin receptor 4 [6]) | IC50 (Melanocortin receptor 5 [7]) | IC50 [8] | EC50 (Melanocortin receptor 5 [9]) | IC50 (Melanocortin receptor 3 [10]) | EC50 [11] | EC50 (Melanocortin receptor 3 [13]) | SMILES | other results
1 | – | – | – | – | – | – | – | – | CCCC[C@H](NC(=O)[C@@H](NC(=O)[C@@H](N)Cc1ccc(O)cc1)C(C)C)C(=O)NCC(=O)N1CCC[C@H]1C(=O)N[C@@H](Cc1ccccc1)C(=O)N[C@@H](CCCN=C(N)N)C(=O)N[C@H](Cc1ccc2ccccc2c1)C(=O)N[C@@H](CC(=O)O)C(=O)N[C@@H](CCCN=C(N)N)C(=O)N[C@@H](Cc1ccccc1)C(=O)NCC(=O)O | Maximal effect [1]: 120%; Maximal effect (Melanocortin receptor 4 [2]): 14%; Maximal effect (Melanocortin receptor 5 [3]): 46%; Maximal effect (Melanocortin receptor 3 [4]): 28%
2 | 64 nM | – | – | – | – | – | – | – | CCCC[C@H](NC(=O)[C@@H](NC(=O)[C@@H](N)Cc1ccc(O)cc1)C(C)C)C(=O)NCC(=O)N[C@@H](Cc1c[nH]cn1)C(=O)N[C@@H](Cc1ccccc1)C(=O)N[C@@H](CCCN=C(N)N)C(=O)N[C@@H](Cc1c[nH]c2ccccc12)C(=O)N[C@@H](CC(=O)O)C(=O)N[C@@H](CCCN=C(N)N)C(=O)N[C@@H](Cc1ccccc1)C(=O)NCC(N)=O | –
3 | – | – | – | – | – | – | – | – | CCCC[C@H](NC(=O)[C@@H](NC(=O)[C@@H](N)Cc1ccc(O)cc1)C(C)C)C(=O)NCC(=O)N[C@@H](Cc1c[nH]cn1)C(=O)N[C@@H](Cc1ccccc1)C(=O)N[C@@H](CCCN=C(N)N)C(=O)N[C@@H](Cc1c[nH]c2ccccc12)C(=O)N[C@@H](CC(=O)O)C(=O)N[C@@H](CCCN=C(N)N)C(=O)N[C@@H](Cc1ccccc1)C(=O)NCC(=O)O | Maximal effect (Melanocortin receptor 4 [2]): 100%
4 | 17 nM | 29 nM | – | – | – | – | – | – | CCCC[C@H](NC(=O)[C@@H](NC(=O)[C@@H](N)Cc1ccc(O)cc1)C(C)C)C(=O)NCC(=O)N[C@@H](Cc1c[nH]cn1)C(=O)N[C@H](Cc1ccccc1)C(=O)N[C@@H](CCCN=C(N)N)C(=O)N[C@H](Cc1c[nH]c2ccccc12)C(=O)N[C@@H](CC(=O)O)C(=O)N[C@@H](CCCN=C(N)N)C(=O)N[C@@H](Cc1ccccc1)C(=O)NCC(N)=O | –
5 | 6 nM | 36 nM | 5 nM | 0.7 nM | 200 nM | 6 nM | 2 nM | – | CCCC[C@H](NC(=O)[C@@H](NC(=O)[C@@H](N)Cc1ccc(O)cc1)C(C)C)C(=O)NCC(=O)N[C@@H](Cc1c[nH]cn1)C(=O)N[C@H](Cc1ccccc1)C(=O)N[C@@H](CCCN=C(N)N)C(=O)N[C@H](Cc1ccc2ccccc2c1)C(=O)N[C@@H](CC(=O)O)C(=O)N[C@@H](CCCN=C(N)N)C(=O)N[C@@H](Cc1ccccc1)C(=O)NCC(N)=O | –
6 | 4 nM | 3.3 nM | 2 nM | 2 nM | – | 3 nM | 2 nM | 11 nM | CCCC[C@H](NC(=O)[C@@H](NC(=O)[C@@H](N)Cc1ccc(O)cc1)C(C)C)C(=O)NCC(=O)N1CCC[C@H]1C(=O)N[C@H](Cc1ccc2ccccc2c1)C(=O)N[C@@H](CCCN=C(N)N)C(=O)N[C@H](Cc1ccc2ccccc2c1)C(=O)N[C@@H](CC(=O)O)C(=O)N[C@@H](CCCN=C(N)N)C(=O)N[C@@H](Cc1ccccc1)C(=O)NCC(N)=O | EC50 (Melanocortin receptor 5 [12]): Not Active
7 | – | – | – | – | – | – | – | – | CCCC[C@H](NC(=O)[C@@H](NC(=O)[C@@H](N)Cc1ccc(O)cc1)C(C)C)C(=O)NCC(=O)N[C@H](Cc1ccc2ccccc2c1)C(=O)N[C@@H](Cc1ccccc1)C(=O)N[C@@H](CCCN=C(N)N)C(=O)N[C@@H](Cc1c[nH]c2ccccc12)C(=O)N[C@@H](CC(=O)O)C(=O)N[C@@H](CCCN=C(N)N)C(=O)N[C@@H](Cc1ccccc1)C(=O)NCC(N)=O | IC50 (Melanocortin receptor 5 [7]; hek293): 1000 nM; EC50 (Melanocortin receptor 5 [9]; hek293): 870 nM; EC50 (Melanocortin receptor 4 [6]; hek293): > 10000 nM; EC50 (Melanocortin receptor 3 [13]; hek293): > 10000 nM; IC50 (Melanocortin receptor 3 [10]; hek293): 3000 nM; IC50 (Melanocortin receptor 4 [5]; hek293): 1990 nM
8 | 20 nM | 2700 nM | 3.3 nM | 0.16 nM | 490 nM | 6 nM | 1.5 nM | 951 nM | CCCC[C@H](NC(=O)[C@@H](NC(=O)[C@@H](N)Cc1ccc(O)cc1)C(C)C)C(=O)NCC(=O)N[C@@H](Cc1cnc[nH]1)C(=O)N[C@H](Cc1ccc2ccccc2c1)C(=O)N[C@@H](CCCNC(=N)N)C(=O)N[C@H](Cc1ccccc1)C(=O)N[C@@H](CC(=O)O)C(=O)N[C@@H](CCCNC(=N)N)C(=O)N[C@@H](Cc1ccccc1)C(=O)NCC(N)=O (H-YV[Nle]GH[d2Nal]R[dF]DRFG-NH2) | –

Row | SMILES | IC50 (Melanocortin receptor 4 [5]) | EC50 (Melanocortin receptor 4 [6]) | IC50 (Melanocortin receptor 5 [7]) | IC50 [8] | EC50 (Melanocortin receptor 5 [9]) | IC50 (Melanocortin receptor 3 [10]) | EC50 [11] | EC50 (Melanocortin receptor 3 [13]) | other results
9 | CCCC[C@H](NC(=O)[C@@H](NC(=O)[C@@H](N)Cc1ccc(O)cc1)C(C)C)C(=O)NCC(=O)N1CCC[C@H]1C(=O)N[C@@H](Cc1ccccc1)C(=O)N[C@@H](CCCN=C(N)N)C(=O)N[C@H](Cc1ccc2ccccc2c1)C(=O)N[C@@H](CC(=O)O)C(=O)N[C@@H](CCCN=C(N)N)C(=O)N[C@@H](Cc1ccccc1)C(=O)NCC(N)=O | – | – | 650 nM | – | 250 nM | 32 nM | – | 13 nM | –
